# Reference: ChEMBL document CHEMBL1255281, “Effects on gram-negative and gram-positive bacteria mediated by 5-aminolevulinic Acid and 5-aminolevulinic acid derivatives” (2008)
# The source made the active and inactive calls. No cut-off for these calls is given here.
# Key:
# Escherichia coli [1] = experiment: Induction of photoactive porphyrins in Escherichia coli K-12 at 10 mM exposed to irradiation at 120 J.cm2 light by HPLC; assay type: functional, organism-based
# Summary of the method: (§1)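 Cells were loaded 4 h at 37°C in the dark with substrate in PBS (pH 6.5), in parallel with the PDI samples. 10 ml of suspension was pelleted and taken up in ethanol/DMSO/acetic acid (80:20:1). Cells were broken by five 5-s sonication pulses at 0°C and centrifuged. The supernatant was run on HPLC with a gradient (acetate buffer/acetonitrile to methanol/acetonitrile) and fluorescence detection (ex 407, em 620 nm). Total porphyrins are given as pmol·10⁻⁶ CFU.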
# Escherichia coli [2] = experiment: Antibacterial activity against Escherichia coli K-12 assessed as reduction in microbial viability incubated at 10 mM followed by irradiation at 120 J.cm2 light; assay type: functional, organism-based
# Summary of the method: (§2)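 Log-phase cells (OD600 ~0.30) washed twice in PBS (0.1 N, pH 6.5), pelleted, resuspended in freshly made substrate in the same PBS and kept 4 h at 37°C in the dark with shaking. About 5 × 10⁷ bacteria in 2.5 ml were then exposed to white halogen light for 40 min (120 J·cm⁻²). CFU were counted by plating dilutions on Columbia agar. Survival = CFU/ml after PDI ÷ CFU/ml of initial sample; mean of n = 4 ± SD.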
# Pseudomonas aeruginosa [3] = experiment: Antibacterial activity against Pseudomonas aeruginosa assessed as microbial survival fraction incubated at 10 mM followed by irradiation at 120 J.cm2 light relative to untreated control; assay type: functional; summary of the method: as §2
# Escherichia coli [4] = experiment: Induction of photoactive porphyrins in Escherichia coli K-12 assessed as porphyrin 5-CP level exposed to irradiation at 120 J.cm2 light by HPLC; assay type: functional, organism-based; summary of the method: as §1
# Escherichia coli [5] = experiment: Antibacterial activity against Escherichia coli K-12 assessed as reduction in microbial viability incubated at 30 mM for 4 hrs under dark condition; assay type: functional, organism-based
# Summary of the method: (§3)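 Dark toxicity. Washed log-phase cells (OD600 ~0.30, PBS 0.1 N pH 6.5) were held 4 h at 37°C in the dark with shaking in substrate dissolved in the same PBS and were not illuminated. CFU were counted on Columbia agar. Survival = CFU/ml of nonilluminated sample ÷ CFU/ml of initial sample; mean of n = 4 ± SD.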
# Escherichia coli [6] = experiment: Antibacterial activity against Escherichia coli Ti05 assessed as microbial survival fraction incubated at 10 mM followed by irradiation at 120 J.cm2 light relative to untreated control; assay type: functional; summary of the method: as §2
# Staphylococcus aureus [7] = experiment: Induction of photoactive porphyrins in methicillin resistant Staphylococcus aureus assessed as porphyrin level per 10^-6 CFU microbial load incubated at 10 mM followed by irradiation at 120 J.cm2 light relative to untreated control; assay type: functional
# Summary of the method: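 MRSA was washed in PBS pH 6.5 and held with substrate in PBS for 4 h in the dark at 37°C with shaking; a separate fraction was taken for porphyrin analysis. Pellets were extracted in ethanol/DMSO/acetic acid (80:20:1), sonicated 5 × 5 s at 0°C and centrifuged. Supernatant went to gradient HPLC with fluorescence detection (excitation 407, emission 620 nm). Total porphyrins are expressed as pmol·10⁻⁶ CFU.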
# Escherichia coli [8] = experiment: Induction of photoactive porphyrins in Escherichia coli K-12 assessed as uroporphyrin level exposed to irradiation at 120 J.cm2 light by HPLC; assay type: functional, organism-based; summary of the method: as §1
# Escherichia coli [9] = experiment: Induction of photoactive porphyrins in Escherichia coli K-12 assessed as porphyrin level per 10^-6 CFU microbial load incubated at 10 mM followed by irradiation at 120 J.cm2 light relative to untreated control; assay type: functional; summary of the method: as §1
# Escherichia coli [10] = experiment: Induction of photoactive porphyrins in Escherichia coli K-12 assessed as porphyrin 6-CP level exposed to irradiation at 120 J.cm2 light by HPLC; assay type: functional, organism-based; summary of the method: as §1
# Escherichia coli [11] = experiment: Induction of photoactive porphyrins in Escherichia coli Ti05 assessed as porphyrin level per 10^-6 CFU microbial load incubated at 10 mM followed by irradiation at 120 J.cm2 light relative to untreated control; assay type: functional; summary of the method: as §1
# Pseudomonas aeruginosa [12] = experiment: Induction of photoactive porphyrins in Pseudomonas aeruginosa assessed as porphyrin level per 10^-6 CFU microbial load incubated at 10 mM followed by irradiation at 120 J.cm2 light relative to untreated control
# Escherichia coli [13] = experiment: Induction of photoactive porphyrins in Escherichia coli K-12 assessed as porphyrin 7-CP level exposed to irradiation at 120 J.cm2 light by HPLC; assay type: functional, organism-based; summary of the method: as §1
# Staphylococcus aureus [14] = experiment: Antibacterial activity against methicillin resistant Staphylococcus aureus assessed as microbial survival fraction incubated at 10 mM followed by irradiation at 120 J.cm2 light relative to untreated control; assay type: functional
# Summary of the method: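 MRSA grown 48 h on Columbia sheep-blood agar, then overnight in tryptone soy broth at 37°C, brought to OD600 ~0.30 and washed twice in PBS pH 6.5. Cells were held with substrate in PBS for 4 h in the dark at 37°C with shaking. About 5 × 10⁷ bacteria were exposed to halogen white light for 40 min (120 J·cm⁻²). CFU were counted on Columbia agar; survival = N_PDI/N₀; mean of n = 4 ± SD.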
# Escherichia coli [15] = experiment: Antibacterial activity against Escherichia coli K-12 assessed as microbial survival fraction incubated at 10 mM followed by irradiation at 120 J.cm2 light relative to untreated control; assay type: functional; summary of the method: as §2
# Pseudomonas aeruginosa [16] = experiment: Antibacterial activity against Pseudomonas aeruginosa assessed as microbial survival fraction incubated at 1 mM followed by irradiation at 120 J.cm2 light relative to untreated control; assay type: functional; summary of the method: as §2
# Pseudomonas aeruginosa [17] = experiment: Induction of photoactive porphyrins in Pseudomonas aeruginosa assessed as porphyrin level per 10^-6 CFU microbial load incubated at 1 mM followed by irradiation at 120 J.cm2 light relative to untreated control; assay type: functional; summary of the method: as §1
# Escherichia coli [18] = experiment: Antibacterial activity against Escherichia coli K-12 assessed as reduction in microbial viability incubated at 40 mM for 4 hrs under dark condition; assay type: functional, organism-based; summary of the method: as §3
# Escherichia coli [19] = experiment: Induction of photoactive porphyrins in Escherichia coli Ti05 assessed as porphyrin level per 10^-6 CFU microbial load incubated at 1 mM followed by irradiation at 120 J.cm2 light relative to untreated control; assay type: functional; summary of the method: as §1
# Escherichia coli [20] = experiment: Induction of photoactive porphyrins in Escherichia coli K-12 assessed as protoporphyrin level exposed to irradiation at 120 J.cm2 light by HPLC; assay type: functional, organism-based; summary of the method: as §1
# Escherichia coli [21] = experiment: Antibacterial activity against Escherichia coli K-12 assessed as reduction in microbial viability incubated at <40 mM for 4 hrs under dark condition; assay type: functional, organism-based; summary of the method: as §3
# Escherichia coli [22] = experiment: Induction of photoactive porphyrins in Escherichia coli K-12 assessed as porphyrin level per 10^-6 CFU microbial load incubated at 0.1 mM followed by irradiation at 120 J.cm2 light relative to untreated control; assay type: functional; summary of the method: as §1
# Escherichia coli [23] = experiment: Antibacterial activity against Escherichia coli K-12 assessed as reduction in microbial viability incubated at 0.1 mM followed by irradiation at 120 J.cm2 light; assay type: functional, organism-based; summary of the method: as §2
# Escherichia coli [24] = experiment: Antibacterial activity against Escherichia coli Ti05 assessed as microbial survival fraction incubated at 1 mM followed by irradiation at 120 J.cm2 light relative to untreated control; assay type: functional; summary of the method: as §2
# Escherichia coli [25] = experiment: Antibacterial activity against Escherichia coli K-12 assessed as microbial survival fraction incubated at 0.1 mM followed by irradiation at 120 J.cm2 light relative to untreated control; assay type: functional; summary of the method: as §2
# Escherichia coli [26] = experiment: Antibacterial activity against Escherichia coli K-12 assessed as reduction in microbial viability incubated at 40 mM followed by irradiation at 120 J.cm2 light; assay type: functional, organism-based; summary of the method: as §2
# Escherichia coli [27] = experiment: Induction of photoactive porphyrins in Escherichia coli K-12 exposed to irradiation at 120 J.cm2 light by HPLC; assay type: functional, organism-based; summary of the method: as §1
smiles,measurement,setting,value
CCCCCCOC(=O)CCC(=O)CN,Activity,Escherichia coli [1],inactive
same,growth inhibition (GI),Escherichia coli [2],inactive
COC(=O)CCC(=O)CN [METHYL AMINOLEVULINATE],Ratio,Pseudomonas aeruginosa [3],0.012
same,Activity,Escherichia coli [4],Active
same,growth inhibition (GI),Escherichia coli [5],Active
same,Ratio,Escherichia coli [6],2e-05
same,Activity,Staphylococcus aureus [7],2.5 pmol
same,Activity,Escherichia coli [8],Active
same,Activity,Escherichia coli [9],12.5 pmol
same,Activity,Escherichia coli [10],Active
same,Activity,Escherichia coli [11],10.2 pmol
same,Activity,Pseudomonas aeruginosa [12],6 pmol
same,Activity,Escherichia coli [13],Active
same,growth inhibition (GI),Escherichia coli [2],Active
same,Ratio,Staphylococcus aureus [14],0.00078
same,Ratio,Escherichia coli [15],8.1e-06
CCCCCCCCOC(=O)CCC(=O)CN,Activity,Escherichia coli [1],inactive
same,growth inhibition (GI),Escherichia coli [2],inactive
CCCCOC(=O)CCC(=O)CN,Activity,Escherichia coli [1],Active
same,growth inhibition (GI),Escherichia coli [2],Active
NCC(=O)CCC(=O)O [AMINOLEVULINIC ACID],Ratio,Pseudomonas aeruginosa [16],0.0019
same,Activity,Pseudomonas aeruginosa [17],34.5 pmol
same,growth inhibition (GI),Escherichia coli [18],Active
same,Activity,Escherichia coli [19],5.4 pmol
same,Activity,Escherichia coli [20],Active
same,growth inhibition (GI),Escherichia coli [21],inactive
same,Activity,Escherichia coli [22],7.5 pmol
same,growth inhibition (GI),Escherichia coli [23],Active
same,Ratio,Escherichia coli [24],5e-05
same,Activity,Staphylococcus aureus [7],6.6 pmol
same,Activity,Escherichia coli [8],Active
same,Ratio,Escherichia coli [25],0.00048
same,growth inhibition (GI),Escherichia coli [26],Active
same,Activity,Escherichia coli [27],Active
same,Ratio,Staphylococcus aureus [14],5e-06
CCCCCOC(=O)CCC(=O)CN,Activity,Escherichia coli [1],inactive
same,growth inhibition (GI),Escherichia coli [2],inactive
